TAAR1 agonist = agonists of human TAAR1 | AID 624467 | activation, % at 3 µM | CHO RD-HGA16 TAAR1, Fluo-8 calcium fluorescence; vehicle wells 0%, saturating PEA agonist 100% | 360,000 compounds, 0.99% hits;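 active = activation above the mean activation of all test compounds in the run plus 3 SD, cut at about 38% in these data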
Target sequence (Q96RJ0 whole entry, looked up): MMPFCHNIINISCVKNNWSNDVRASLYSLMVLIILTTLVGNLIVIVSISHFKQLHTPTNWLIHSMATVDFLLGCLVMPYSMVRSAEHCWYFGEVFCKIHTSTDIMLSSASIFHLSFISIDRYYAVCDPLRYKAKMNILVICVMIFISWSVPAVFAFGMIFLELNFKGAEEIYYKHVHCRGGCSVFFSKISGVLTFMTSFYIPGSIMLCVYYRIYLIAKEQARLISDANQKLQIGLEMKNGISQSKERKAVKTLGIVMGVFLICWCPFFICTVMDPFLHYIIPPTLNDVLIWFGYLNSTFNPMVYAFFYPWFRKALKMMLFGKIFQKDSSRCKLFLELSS
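test system = CHO RD-HGA16 cells carrying human TAAR1 plus Gα16 | schedule = 17-24 h seeding, 75 min 37 °C dye, 30 min RT | compound dosing = 3 µM single concentration | control set = DMSO and PEA EC100 | replicates = n 1 | signal = Fluo-8 fluorescence, 5 s baseline then 140 s kinetic read | measure = percent activation vs PEA EC100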
TAAR1 antagonist = antagonists of human TAAR1. Q96RJ0. CHO RD-HGA16 TAAR1, Fluo-8 calcium fluorescence, antagonist. inhibition, % at 3 µM. 360,000 compounds, 1.5% hits. AID 624466;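 active = inhibition above a per-plate cutoff, the mean inhibition of test compounds on that plate plus 3 SD, cut at about 49% in these data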
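Material: RD-HGA16 CHO cells with stable hTAAR1 and Gα16; Dosing: single nominal final test compound concentration of 3 µM; Schedule: seeding 17-24 h prior, 75-min 37 °C, 30-min RT dye loading; Detection: kinetic Fluo-8 calcium fluorescence measurement; Measure: % inhibition from peak post-agonist over basal fluorescence ratio; Benchmarks: vehicle and agonist controls.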
OX1R antag-1 = antagonists of human orexin 1 receptor | O43613 | CHO/OX1R cells, Fluo-8 calcium fluorescence, orexin A | inhibition, % at 5 µM | 330,000 compounds, 0.43% hits | AID 434989;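 active = inhibition above its plate's threshold, mean inhibition of all tested compounds on the plate plus 3 SD, cut at about 37% in these data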
Target sequence (O43613 whole entry, looked up): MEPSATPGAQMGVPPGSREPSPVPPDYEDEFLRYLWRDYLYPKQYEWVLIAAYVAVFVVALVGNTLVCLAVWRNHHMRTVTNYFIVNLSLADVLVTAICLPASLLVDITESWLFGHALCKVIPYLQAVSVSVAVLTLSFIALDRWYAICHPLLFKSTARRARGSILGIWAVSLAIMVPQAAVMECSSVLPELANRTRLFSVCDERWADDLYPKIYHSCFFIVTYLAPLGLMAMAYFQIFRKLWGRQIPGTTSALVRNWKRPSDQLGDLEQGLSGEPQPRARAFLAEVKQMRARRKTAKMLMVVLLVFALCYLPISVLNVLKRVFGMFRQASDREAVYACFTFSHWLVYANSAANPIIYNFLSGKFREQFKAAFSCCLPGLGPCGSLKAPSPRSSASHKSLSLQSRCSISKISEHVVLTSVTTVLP
CHO parental Ca = counter-screen: ATP calcium response change in parental CHO cells; parental CHO-K1, ATP-induced calcium, Fluo-8 fluorescence; inhibition, % at 5.6 µM; 330,000 compounds, 0.63% hits; AID 463079;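 active = inhibition above that plate's mean sample inhibition plus 3 SD, cut at about 26% in these data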
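Assay system: parental CHO cells; Read-out basis: percent inhibition of ATP-evoked calcium rise, normalized to controls; Benchmarks: ATP and no-ATP DMSO wells; Compound dosing: single nominal dose of 5.6 µM per compound; Signal: Fluo-8 calcium dye fluorescence; Also added: ATP as calcium-mobilizing challenge; Repeats: singlicate.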
OX1R antag-2 = antagonists of human orexin 1 receptor (OX1R); O43613; OX1R-expressing cells, FRET antagonist read-out; inhibition, % at 6.6 µM; 330,000 compounds, 1.8% hits; AID 485270; in the data active = inhibition mostly above about 38%, no sharp cut-off; inactive = mostly below about 40%
Large screens that a line does not name were inactive; ! = repeats disagree. Hits are enriched below; roughly 3.9% of the tested compounds scored in any of these assays.

NC1=C(Br)C(=O)c2ccccc2C1=O	OX1R antag-2 72
O=C(N/N=C/c1ccc(Cl)cc1)c1ccc2nc[nH]c2c1	TAAR1 antagonist 53 (no result: OX1R antag-1, CHO parental Ca, OX1R antag-2)
O=C(Nc1nccs1)[C@@H]1CC=C[C@@H]2CCN(Cc3ccccc3)C(=O)[C@@H]21	OX1R antag-2 68
Cc1ccc(C(=O)NCC2CCCN2S(=O)(=O)c2cccs2)cc1C (centres undefined)	OX1R antag-2 34
O=C(CSc1nnc(-c2cccs2)n1-c1ccccc1)NCc1ccc2c(c1)OCO2	OX1R antag-2 62
CCNC(=O)c1cc2c(=O)n3cccc(C)c3nc2n(CCc2ccccc2)c1=N	none
COc1ccc(-c2csc(N(CCCN(C)C)C(=O)c3ccc(OC)c(OC)c3)n2)cc1	none (no result: OX1R antag-1, CHO parental Ca, OX1R antag-2)
O=C(Nc1ccc2c(c1)OCCO2)C(=O)c1c[nH]c2ccccc12	TAAR1 antagonist 53.8, OX1R antag-2 49.9
COc1cccc(/C=N/NC(=O)c2ccoc2C)c1	none
COc1ccc(CCNC(=O)c2cc3c(=O)n4ccccc4nc3n(CCCN3CCOCC3)c2=N)cc1	OX1R antag-2 51
CC[N+]1(C)CCC(O)(c2ccc(OC)cc2)C(C(=O)c2ccc(OC)cc2)C1 (centres undefined)	none (no result: OX1R antag-1, CHO parental Ca, OX1R antag-2)
O=c1[nH]c2ccccc2nc1-c1c[nH]c2ccccc12	OX1R antag-2 61.8
O=C(COC(=O)c1ccccc1Br)NCCC1=CCCCC1	none
Cc1cc2c(cc1C)C(=O)C(Br)=C(N)C2=O	none (no result: OX1R antag-1, CHO parental Ca, OX1R antag-2)
CCOC(=O)c1c(S(=O)(=O)NCCc2ccccc2)c(C)n(C)c1C	TAAR1 agonist 39
C=CCn1c(SCC(=O)Nc2ccccc2C)nc2sc(C)c(C)c2c1=O	none
O=C(O)c1ccc(-n2c(/C=C/c3cccc([N+](=O)[O-])c3)nc3ccccc3c2=O)cc1	none
C[C@H](O)[C@@H]1CN2CCc3ccc(-c4ccc5c(c4)OCO5)cc3[C@@H]2C[C@@H]1N(C)C(=O)c1cccc(Cl)c1	none (no result: OX1R antag-1, CHO parental Ca, OX1R antag-2)
CCc1ccc(OCC(=O)Nc2ccncc2)cc1	none
COc1ccccc1NC(=O)c1ccc(NC(=O)c2ccco2)cc1	none
O=C(NCc1ccccc1)c1cccc(COc2ccccc2Cl)c1	CHO parental Ca 57
CC(C)C[C@H]1COc2cccc(N3CCC[C@H]3CO)c2S(=O)(=O)N1	none (no result: OX1R antag-1, CHO parental Ca, OX1R antag-2)
Cc1nc2ccc(NS(=O)(=O)c3cccc([N+](=O)[O-])c3)cc2s1	CHO parental Ca 30.0
CC1CCCC(C)N1C(=O)COC(=O)c1ccc([N+](=O)[O-])o1 (centres undefined)	OX1R antag-2 39
O=C(Nc1nc2n(n1)C(c1ccccc1)C=C(c1ccccc1)N2)c1ccco1 (centres undefined)	OX1R antag-2 50
CCc1ccc([C@@H]2CC=C(C(=O)O)[C@H](c3ccc(Cl)cc3)N2S(=O)(=O)c2ccc(C)cc2)cc1	TAAR1 antagonist 52
Cc1nc2scc(-c3ccc(C(C)(C)C)cc3)c2c(=O)n1N	TAAR1 antagonist 51
O=C(CCl)Nc1c(C(=O)Nc2ccc3c(c2)OCCO3)oc2ccccc12	OX1R antag-2 67.6
CC(=O)NC(C)(c1ccccc1)c1nc(-c2cccc(C(F)(F)F)c2)cs1 (centres undefined)	none (no result: OX1R antag-1, CHO parental Ca, OX1R antag-2)
COc1cccc(NC(=O)c2cc(-c3ccc(OC)cc3OC)nc3ccccc23)c1	TAAR1 antagonist 53.3
Cc1cc(C)c(CSc2ncc(-c3ccc([N+](=O)[O-])cc3)[nH]2)c(C)c1	TAAR1 antagonist 60, OX1R antag-1 40, CHO parental Ca 40, OX1R antag-2 91
CCc1cc2c(=O)[nH]c(Cc3ccc(Cl)cc3)nc2s1	none
Cc1cccc(C(=O)c2cnc3ccccc3c2-c2ccccc2)c1	TAAR1 antagonist 49.2
O=C(c1cc(O)c(O)c([N+](=O)[O-])c1)c1ccccc1F	OX1R antag-2 39
CC1(C(=O)NS(=O)(=O)c2cccc(OC(F)F)c2)CCN1C(=O)C1CCCCC1 (centres undefined)	none (no result: OX1R antag-1, CHO parental Ca, OX1R antag-2)
Cc1ccc2nc(NC(=O)c3ccccn3)sc2c1	CHO parental Ca 27
COc1ccc(OCCSc2nc3ccccc3n2CCC(=O)O)cc1	OX1R antag-2 54
O=C(Nc1cccnc1)c1cn(-c2ccccc2)nc1-c1cccs1	TAAR1 antagonist 50
CN(CC(=O)Nc1ccc(F)cc1)C(=O)c1cn(-c2ccccc2)nc1-c1cccs1	TAAR1 antagonist 51
Fc1ccc(NC(=S)Nc2cccnc2)cc1	none
O=C(Cn1cnc2cc([N+](=O)[O-])ccc2c1=O)N(Cc1ccccc1)C1CCS(=O)(=O)C1 (centres undefined)	none
Cc1cc2c(cc1S(=O)(=O)N1CCN(c3cccc(C)c3C)CC1)OCCN2C	CHO parental Ca 57.3
Cc1ccc(S(=O)(=O)N2[C@@H](c3cccc(Cl)c3)C(C(=O)O)=CC[C@H]2c2cccc(Cl)c2)cc1	none
Cc1csc(=O)n1CCC(=O)OCC(=O)c1c(N)n(CC(C)C)c(=O)n(C)c1=O	none
COCCNC(=O)C1(C)CCCN(C(=O)c2cc(F)cc(F)c2)C1 (centres undefined)	none (no result: OX1R antag-1, CHO parental Ca, OX1R antag-2)
OC(c1ccccc1)(c1ccccc1)C1CCN(CCCOc2ccccc2Cl)CC1	none (no result: OX1R antag-1, CHO parental Ca, OX1R antag-2)
O=C(Nc1ccccc1C(=O)N1CCN(c2ccccc2)CC1)c1ccco1	OX1R antag-2 51
CC(C)OCCCNC(=O)CN1C(=O)/C(=C/c2ccccc2)Sc2ccccc21	OX1R antag-2 69
Cn1c(=O)c2[nH]c(C(O)c3ccc(Cl)cc3)nc2n(C)c1=O (centres undefined)	none (no result: OX1R antag-1, CHO parental Ca, OX1R antag-2)
COc1ccc(OC)c(/C=N/NC(=O)c2cccc3ccccc23)c1	none
COc1cccc(CNC(=O)COc2cc3c(c4oc(=O)cc(C)c24)CCC(C)(C)O3)c1	TAAR1 antagonist 57.8
O=S1(=O)CCSC[C@@H](CN2CCN(c3ccccc3)CC2)N1	none (no result: OX1R antag-1, CHO parental Ca, OX1R antag-2)
C[C@H]1CN([C@@H](C)CO)C(=O)CCCn2cc(nn2)CO[C@@H]1CN(C)S(=O)(=O)c1cn(C)cn1	none (no result: OX1R antag-1, CHO parental Ca, OX1R antag-2)
CCOC(=O)C(Cc1ccccc1)NC(=O)CCCC(=O)c1ccccc1 (centres undefined)	CHO parental Ca 47.3
O=C(Nc1ccc(OC(F)(F)F)cc1)Nc1cccnc1	none
COC(=O)c1cc2c(c3c4cc(F)ccc4n(S(=O)(=O)c4ccccc4)c13)C(=O)N(Cc1ccccc1)C2	none (no result: OX1R antag-1, CHO parental Ca, OX1R antag-2)
Cc1cc(C)c(O)c(-c2cc(C(=O)Nc3ccc(S(=O)(=O)N4CCOCC4)cc3)[nH]n2)c1	CHO parental Ca 34.3
Cc1cccc(Nc2ccccc2C(=O)OCC(=O)NCc2ccco2)c1C	none
O=C(Nc1ccc(Oc2ccccc2)cc1)c1csc([C@@H]2O[C@H](CO)[C@@H](O)[C@H]2O)n1	TAAR1 antagonist 59 (no result: OX1R antag-1, CHO parental Ca, OX1R antag-2)
CCCc1nc(SCC(=O)N2CCCCCC2)c2c(=O)n(C)c(=O)n(C)c2n1	none (no result: TAAR1 agonist, TAAR1 antagonist)
CC(=O)Nc1cccc(-c2nnc(-c3ccc(C)cc3)o2)c1	none (no result: OX1R antag-1, CHO parental Ca, OX1R antag-2)
COC(=O)/C=c1/s/c(=C(\C#N)C(=O)NCc2ccco2)n(-c2ccccc2)c1=O	none
CC(=O)c1c(C)[nH]c(C(=O)CSc2ccc(F)cc2)c1C	CHO parental Ca 33
